An excerpt weighted towards active compounds, which were near 3.6% of everything screened.
PfHsp90 set2: growth inhibition of PfHsp90-expressing yeast, primary screen, antimalarial PfHsp90 inhibitor project, S. cerevisiae, BacTiter-Glo luminescence, single point, set 2; inhibition, % at 9.4 µM; AID 504621, 2011; BacTiter-Glo ATP, 48 h; yeast lacking PDR1 and PDR3 efflux regulators; 310,000 compounds, 0.32% hits;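 active = every replicate shows inhibition above about 80%, whatever the replicate mean, limit read from the data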
T cruzi repl: inhibitors of intracellular T. cruzi growth, primary screen, luminescence, NIH3T3 host cells; T. cruzi beta-gal in NIH3T3, 90 h; 300,000 compounds, 1.4% hits; inhibition, % (concentration not given with the values);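 active = mean inhibition across valid replicates above about 55%, limit read from the data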;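 also: signal also drops with host cell toxicity which is not excluded here; higher percent means less beta-gal luminescence so fewer parasites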
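System: mouse NIH/3T3 fibroblasts infected with β-gal-expressing T. cruzi Tulahuen C4 / Input: NIH/3T3 cells, 5,000 per well / Buffer or medium: Low-serum DMEM with 2% FBS / Probe or stimulus: 5000 reporter trypomastigotes per well / Schedule: ≥90 h infection period, 3 h prior cell attachment / Measured by: GalScreen luminescence, 60 min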
CSC inhib: cancer stem cell viability inhibitors, primary screen, luminescence | cancer stem cell-like cells viability | inhibition, % at 7.5 µM | 300,000 compounds, 1.1% hits; in the data active = inhibition above about 75%; tested in HMLE shEcad cells
SKKanGAS inh: S. pyogenes SKKanGAS growth inhibitors in kanamycin, primary screen, streptokinase expression inhibitor project, SKKanGAS strain, BacTiter-Glo luminescence; 6 h; inhibition, % at 7.5 µM; 300,000 compounds, 1.3% hits;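 active = mean replicate score, as percent of positive control median, at least 50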;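 also: strain carries kanamycin resistance gene driven by streptokinase promoter and grows in 40 µg/ml kanamycin; loss of luminescence reflects streptokinase promoter inhibition or plain growth inhibition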
Beta apoptosis: inhibitors of cytokine-induced beta cell apoptosis, primary screen, luminescence; INS-1E cytokine-induced death, ATP luminescence, 48 h; percent of positive-control rescue, neutral wells zero; 300,000 compounds, 0.8% hits; AID 435005, 2010; protection from apoptosis, % (concentration not given with the values);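 active = Every replicate reaches about 75%, or at least half do and their mean reaches it too, limit read from the data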;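 also: higher means more ATP so stronger rescue from cytokine killing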
HIF act: HIF pathway transcriptional activators, primary screen, cell-based, U2OS HRE-luciferase, luminescence. U2OS HRE-luciferase reporter; normalized: DMSO 0%, desferrioxamine 100%. activation, % at 7.5 µM (by protocol). 300,000 compounds, 0.32% hits. AID 1910, 2009;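 active = mean activation of at least 10% of the iron chelator positive control signal, with at least half of replicates also reaching 10%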
Of the large screens only hits and unclear results are named; the others gave an inactive call.

O=C(c1ccccc1Cc1ccccc1)N1CCN(S(=O)(=O)c2ccccc2[N+](=O)[O-])CC1	none
O=C(Nc1ccccc1N1CCOCC1)c1ccc([N+](=O)[O-])o1	PfHsp90 set2 109.0
CCc1ccc(C2C(=O)c3ccccc3C2=O)cc1	HIF act 16.0
COc1ccc(-c2cc(C(=O)N/N=C(\C)c3ccco3)c3ccccc3n2)c(OC)c1	SKKanGAS inh 54
O=C(O)C(c1ccccc1)N1C(=O)/C(=C/c2cccs2)SC1=S (centres undefined)	none
CC1=Nc2ccccc2/C1=C\c1nc(-c2ccc(F)cc2)oc1O	SKKanGAS inh 81
Fc1cnc(Cl)nc1N1CCN(c2ccccc2)CC1	none
O=C(O)c1ccc(-c2nc(-c3ccccc3)c(-c3cccs3)[nH]2)cc1	none
Cc1ccc(NC(=O)c2cccc(S(=O)(=O)N3CCN(c4ccc(F)cc4)CC3)c2)nc1	none (no result: CSC inhib)
Oc1[nH]c(N=C2N=c3ccccc3=N2)c2ccccc12	SKKanGAS inh 82, Beta apoptosis 113
COC(=O)[C@@]12CCCN1[C@H](c1ccc(-c3cccc(Cl)c3)c(OC)c1)[C@H]1C(=O)N(C)C(=O)[C@H]12	SKKanGAS inh 66
CCN(c1ccccc1)S(=O)(=O)c1ccc(Cl)c(NC(=O)CN(C)Cc2cccc(F)c2)c1	none (no result: T cruzi repl, CSC inhib, SKKanGAS inh, Beta apoptosis, HIF act)
CC(C)Cn1c(=O)c(C(=O)N/N=C/c2cccc(F)c2)c(O)c2ccccc21	SKKanGAS inh 63.8
CCOC(=O)Nc1cccc(OCC(=O)Nc2ccc3c(c2)CCC3)c1	none (no result: PfHsp90 set2, T cruzi repl, SKKanGAS inh, HIF act)
COCCn1c(SCC(=O)c2c(N)n(C3CC3)c(=O)[nH]c2=O)nnc1-c1cccc(C)c1	none (no result: T cruzi repl, SKKanGAS inh, HIF act)
Cc1cc2nc(-c3ccc[nH]c3=O)n(Cc3ccccc3F)c2cc1C	none
C=CC(=O)N1c2ccccc2Sc2ccc(NC(=O)OCC)cc21	none
O=C(Nc1cccc([N+](=O)[O-])c1)c1ccccc1	none
Nc1c(C(=O)Nc2ccc3c(c2)OCCO3)nnn1Cc1cccc(Br)c1	CSC inhib 77.0
CCC/C(=C1/c2ccccc2C(=O)N1c1ccccc1)c1ccc(O[C@@H]2CCCCO2)cc1	none (no result: T cruzi repl, SKKanGAS inh, HIF act)
CC(=O)Nc1nnc(S(=O)(=O)N2CCN(c3ccc([N+](=O)[O-])cc3Cl)CC2)s1	SKKanGAS inh 54.7
CCCC(=O)NC(c1ccco1)c1cc([N+](=O)[O-])c2cccnc2c1O (centres undefined)	CSC inhib 77.4, SKKanGAS inh 53.8
CCOC(=O)c1cc(S(=O)(=O)Nc2ccc(F)cc2F)cn1C	none
CCn1c(=O)c(C(=O)NNC(=O)Cc2ccccc2)c(O)c2ccccc21	SKKanGAS inh 54
CCCNC(=O)OCc1cccnc1Sc1ccc(C)cc1	none
Cc1occc(=O)c1OC(=O)Nc1ccc(Cl)c(Cl)c1	Beta apoptosis 105.7 (no result: T cruzi repl, SKKanGAS inh, HIF act)
Cc1cnc(NC(=O)CSC(=S)N2CCOCC2)s1	none
Cc1ccc(SCCOCCN2CC(C)OC(C)C2)cc1 (centres undefined)	T cruzi repl 57.2
O=C(CC(O)CCc1ccccc1)c1ccc(O)cc1 (centres undefined)	none (no result: T cruzi repl, CSC inhib, SKKanGAS inh, Beta apoptosis, HIF act)
Cc1cc(NC(c2ccc(Cl)cc2)c2ccc3cccnc3c2O)no1 (centres undefined)	PfHsp90 set2 100.9, CSC inhib 101.0, SKKanGAS inh 100.8, HIF act 168.6 (no result: Beta apoptosis)
O=C(Nc1cc(Sc2nc3ccccc3s2)cc([N+](=O)[O-])c1)c1ccccc1	T cruzi repl 56
CCOC(=O)C1CCCN1C(=O)C1(NC(C)=O)CCCC1 (centres undefined)	none (no result: T cruzi repl, CSC inhib, SKKanGAS inh, Beta apoptosis, HIF act)
C/C(Cl)=C\Cn1c(O)c(N=NC(N)=S)c2ccccc21	T cruzi repl 60
Cc1ccc(CNC(=O)CCC2CCCN(Cc3cccc4cccnc34)C2)o1 (centres undefined)	none (no result: PfHsp90 set2)
CC1CN(c2nc3ccccn3c(=O)c2/C=C(\C#N)C(N)=O)CC(C)O1 (centres undefined)	none
Cc1ccc(S(=O)(=O)NC2CC3CCC2C3)cc1 (centres undefined)	none (no result: PfHsp90 set2, Beta apoptosis)
COc1ccc(-c2sc3ccccc3c2/C=C/c2ccncc2)cc1	PfHsp90 set2 106.2, CSC inhib 102.5 (no result: T cruzi repl, SKKanGAS inh, HIF act)
CC(C)(C)c1ccc(C(=O)NCCC(=O)NNC(=O)COc2ccccc2F)cc1	none (no result: T cruzi repl, SKKanGAS inh, HIF act)
O=C(Nc1ccccc1N1CCN(C(=O)c2ccc(Cl)cc2)CC1)c1cc2ccccc2o1	none
COc1ccc(-n2c(SCc3ccc([N+](=O)[O-])cc3)nnc2-c2ccc(C)cc2)cc1	T cruzi repl 69.7
CCOc1ccc(N2C(=O)Nc3ccccc3C2(O)C(=O)NCc2ccc3c(c2)OCO3)cc1 (centres undefined)	none
Cc1cccc(C(=O)OC(C)C(=O)NCC2CCCCC2)c1O (centres undefined)	none (no result: T cruzi repl, CSC inhib, SKKanGAS inh, Beta apoptosis, HIF act)
Cc1ccc(S(=O)(=O)CC(=O)Nc2ncc([N+](=O)[O-])s2)cc1	none
Cc1cc(/C=C2/C(=N)N3C(=NC2=O)SN=C3S(C)(=O)=O)c(C)n1-c1ccccc1F	SKKanGAS inh 56.2
CC(=O)Cc1cc(O)c2ccccc2c1OC(=O)c1ccc(Br)cc1	Beta apoptosis 108.0
COc1ccc(C2=Nn3c([n+](C)c4ccccc43)SC2)cc1	T cruzi repl 70.0, Beta apoptosis 112.3
COC(=O)[C@@]12CCCCN1[C@H](c1ccc(-c3ccccc3)c(OC)c1)[C@H]1C(=O)N(C)C(=O)[C@H]12	none (no result: T cruzi repl, CSC inhib, SKKanGAS inh, HIF act)
O=C(CN1CCN(c2ccccc2)CC1)Nc1cccc([N+](=O)[O-])c1	none (no result: Beta apoptosis)
O=C(Cn1cnc2c(OCc3ccccc3)ncnc21)NCC1CCCO1 (centres undefined)	none (no result: T cruzi repl, CSC inhib, SKKanGAS inh, HIF act)
CN(Cc1ccccc1F)C(=O)c1cccc(NC(=O)CC2SC(N3CCCCC3)=NC2=O)c1 (centres undefined)	none (no result: T cruzi repl, CSC inhib, SKKanGAS inh, Beta apoptosis, HIF act)
Cc1ccc2oc(=O)c3cc(C(=O)N4CCN(C)CC4)sc3c2c1	none
O=C(NCC1CCCN(Cc2cccc(OCCO)c2)C1)c1ccc(F)cc1 (centres undefined)	none
N#CC(C(=O)NC1CCCCC1)c1nc2ccccc2nc1N1CCN(c2ccccc2F)CC1 (centres undefined)	none (no result: T cruzi repl, CSC inhib, SKKanGAS inh, HIF act)
Cc1ccc(Cn2c(=N)n(CC(O)COc3ccccc3)c3ccccc32)cc1 (centres undefined)	T cruzi repl 58.9
O=C(/C=C/c1ccc(N2CCCCC2)c([N+](=O)[O-])c1)c1ccc(O)cc1	CSC inhib 110
Cc1ccc(O)c(/C=N/NC(=O)Cc2ccc(Cl)cc2)c1	SKKanGAS inh 97.1 (no result: Beta apoptosis)
O=C(CC(=O)c1ccccc1)CS(=O)(=O)c1ccccc1	none (no result: T cruzi repl, CSC inhib, SKKanGAS inh, Beta apoptosis, HIF act)
O=C1C(=O)c2ccc(-c3ccccc3)cc2-c2ccccc21	T cruzi repl inconclusive, CSC inhib 131, SKKanGAS inh 101, Beta apoptosis 98 (no result: PfHsp90 set2)
Cc1ccc(/C(N)=N/OC(=O)Cc2cccs2)cc1	none
COc1ccccc1NC(=O)c1nc(S(=O)(=O)Cc2ccccc2)ncc1Cl	Beta apoptosis 76.7, HIF act 634.4
CCN(CC)CCN(C(=O)c1ccc2c(c1)OCCO2)c1nc2cc3c(cc2s1)OCO3	none

Screens from PubChem.
